Laboratory results from paper PMC6728149 (Science signaling, 2019).
Entries after “also recorded” stand apart in the source; their conditions may differ.

Key:
Assay type in all cases: cell-based, human
MYC = MYC protein levels by immunoblot in MIA PaCa-2 cells; details: 6 hours
CDK8/19 = assay: pSTAT1; details: MIA PaCa-2 cells
Outline: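 CDK8/19 inhibition in compound-treated MIA PaCa-2 cells was read as pSTAT1 by immunoblot. Lysis was in 1% Triton buffer (25 mM Tris pH 7.4) with protease and phosphatase inhibitors; clarification was at 18,000 x g, 15 min, 4 °C. Blots are representative of at least three independent experiments.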

CDK9 = assay: pPol II; details: MIA PaCa-2 cells, 6 hours
Outline: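 After 6 h compound exposure, MIA PaCa-2 lysates were made in 1% Triton buffer, pH 7.4, with protease and phosphatase inhibitors, cleared at 18,000 x g, 15 min, 4 °C, and quantified by Bradford. pPol II and MCL-1 were immunoblotted as CDK9 signaling read-outs.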

MYC Ser^62 = assay: pMYC Ser62 immunoblot in MIA PaCa-2 cells; details: 30 min
Outline: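 MIA PaCa-2 cells were exposed to CDK9 inhibitors for 30 min. Lysates were cleared at 18,000 x g, 15 min, 4 °C, and protein was quantified by Bradford. pMYC Ser62 and total MYC were immunoblotted.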

EGFP-MYC = assay: GPS-MYC degradation screen; details: 6 hours; for effect on EGFP-MYC stability in the GPS-MYC screen: 20 μM
Outline: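 MIA PaCa-2 cells were lentivirally transduced with DsRed-IRES-EGFP-MYC and selected with 2 μg/ml puromycin. Frozen stocks were thawed, grown 2 days, then plated at 20,000 cells/well in 384-well plates. Next day, compound was given in DMEM/2% FBS for 6 h. Controls were DMSO, cycloheximide (final 7.5 μg/ml) and MG132 (final 3.75 μM). Cells were detached with Accumax (20 min, 37 °C) and read by plate flow cytometer for EGFP/DsRed. Values were normalized to control wells; run in duplicate.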

MYC mRNA = MYC mRNA by qPCR; details: MIA PaCa-2 cells
Outline: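 MIA PaCa-2 cells were compound-treated (6 h where stated). MYC mRNA was measured by qPCR, normalized to GAPDH or BACT mRNA, and analysed by the ddCT method.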

Structure (SMILES)	endogenous MYC protein levels (MYC)	effect on EGFP-MYC stability in the GPS-MYC screen (EGFP-MYC)	also measured
COc1cc(N2CCN(C)CC2)ccc1Nc1nccc(-c2cn(C)c3cnccc23)n1 [AZ191]	failed to cause a dose-dependent loss of endogenous MYC protein	–	–
CN1CCN(C(=O)c2ccc3cc(CCNc4ncnc5ccc(C#N)cc45)ccc3c2)CC1 [Senexin B]	but not MYC protein levels	–	pSTAT1 (phosphorylation of STAT1 at S727) (CDK8/19): reduction in pSTAT1; MCL-1 protein levels (CDK9): absence of a reduction in MCL-1
COc1ncc2cc(C(=O)Nc3cc(C(=O)NCc4cccc(Cl)c4)ccc3Cl)c(=O)[nH]c2n1 [TC-S 7004]	failed to cause a dose-dependent loss of endogenous MYC protein	–	–
CC(C)(C)c1cnc(CSc2cnc(NC(=O)C3CCN(CC(=O)NCCOCCOCCOCCNc4cccc5c4C(=O)N(C4CCC(=O)NC4=O)C5=O)CC3)s2)o1 (stereo not shown) [THAL-SNS-032]	–	–	MYC phosphorylation at Ser^62 (MYC Ser^62): decreased MYC phosphorylation at Ser^62
O=C(Nc1n[nH]c2nc(-c3ccco3)c(Br)cc12)C1CC1 [UNC10112671]	–	stabilized MYC	–
CN(C)CCOc1ccc(-c2nc(-c3ccncc3)c(-c3ccc4c(c3)CC/C4=N\O)[nH]2)cc1.Cl.O [UNC10112687]	–	destabilized MYC	–
COC(=O)Nc1nc2ccc(Oc3ccc(NC(=O)Nc4ccccc4)cc3)cc2[nH]1 [UNC10112731]	–	increased EGFP-MYC without affecting DsRed	EGFP-MYC and endogenous MYC levels in GPS-MYC cells (EGFP-MYC; secondary validation, flow cytometry and immunoblot): dose-dependent increase in EGFP-MYC and endogenous MYC levels; MYC mRNA levels (MYC mRNA): not due to increased transcription
CCOc1cc(N2CCC(O)CC2)ccc1Nc1ncc2c(n1)N(C)c1ccccc1C(=O)N2C [XMD8–92]	–	–	phosphorylation of RNA polymerase II (pPol II) at S2 (CDK9): did not reduce phosphorylation of the CDK9 substrate Pol II
S=C(NCc1ccc2c(c1)OCO2)N1CCN(c2ncnc3c2oc2ccccc23)CC1 [amuvatinib]	did not increase endogenous MYC in a dose-dependent manner; also recorded: failed to cause a dose-dependent loss of endogenous MYC protein	–	–
